Data taken from the EternaBench riboswitch data.

Tested on: MS2 coat protein
Assay: apparent Kd, MS2 coat protein; higher = weaker binding; RNA-MaP array; FMN 200 µM where present
How it was run: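 Binding was read on Illumina sequencing-chip clusters where stalled E. coli RNA polymerase had transcribed each design. A titration of SNAP-549-labelled MS2 coat protein began at 0.7 or 1.5 nM and doubled to 3 µM, once without ligand and once with constant ligand, in 100 mM Tris-HCl pH 7.5, 80 mM KCl, 4 mM MgCl2, BSA, DTT, yeast tRNA and Tween-20. The apparent Kd is the median of filtered per-cluster binding-curve fits, based on green signal normalised to red-channel RNA signal and control-cluster median Fmax.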

[1] = designed as: OFF switch for flavin mononucleotide, no ligand
[2] = ligand present: flavin mononucleotide, designed as: OFF switch for flavin mononucleotide
[3] = designed as: ON switch for flavin mononucleotide, no ligand
[4] = ligand present: flavin mononucleotide, designed as: ON switch for flavin mononucleotide

Row | Sequence | apparent Kd [1] | apparent Kd [2] | apparent Kd [3] | apparent Kd [4]
1 | UUAGAAUUGUUAGGAUAUUAAUUAUUUUUUAGUAUGAUCUACAUGAGGAUCACCCAUGUUAAAUAUAAGAAGGAACGUUAUAUU | 0.0636 µM | 0.0636 µM |  | 
2 | AGUUGGCGAGGAUAUACAUGAGGAUCACCCAUGUGAAUAAUAAUAGUGAGGAAGAAAAGUAGAAGGCGCUGACA | 0.0497 µM | 0.237 µM |  | 
3 | AACCUGCGUGGAGGAUAUGAGUGGUUGGACGCAUCAGAAGGCCAGCAGCCACAUGAGGAUCACCCAUGUACAGACACAUGUUUC |  |  | 0.245 µM | 0.0951 µM
4 | GUAAAGUGAGGAUAUGGUAAUUUAAUUAUUAAUUAAUUAAUCCAGAAGGCACAUGAGGAUCACCCAUGUAAAUG | 0.0319 µM | 0.063 µM |  | 
5 | ACAUGAGGAUCACCCAUGUGAUGAUCUCCCAUGUUAUAUUUCAGAAGGCUCGUGUGUUUGAUGAGAGAGGAUAUGGAAUAUACG | 0.377 µM | 0.258 µM |  | 
6 | UGUAACUAGUAAGGAUAUACUAUUGAUUUAAUAGUAGAAGGUACAGUCUUUUGUAUAUCAUGUUUACAUGAGGAUCACCCAUGU |  |  | 0.0104 µM | 0.00777 µM
7 | UGAAACUACGAGAAGGACAUGUGGUCCUUCAGUUACAUGAGGAUCACCCAUGUAGGAUAUCGUAGUUUCAGGAUCGUGAGAUCU | 0.0385 µM | 0.0127 µM |  | 
8 | AAUAACAGAGGAUAUACUGUUUUAUGUAUUUAUUAUUUUAAACAUGAGGAUCACCCAUGUAGAAGGCUGAUUAA | 0.0302 µM | 0.027 µM |  | 
9 | UGGUACUAGGGAGGAUAUGGGACGAUACAUGAGGAUCACCCAUGUUUAAGAAUGCCGAGAGGCAACUAGAAGGCCCUAGUACCU |  |  | 0.494 µM | 0.0217 µM
10 | UUGGACGUCGUAGGAUAUGUAGGAUUUUCCUACAUGAGGAUCACCCAUGUUGAAAUGGAAGAAGGACAGAAGGACGAUGUCCAU |  |  | 0.139 µM | 0.0162 µM
11 | AGUUGGCGAGGAUAUACAUGAGGAUCACCCAUGUGAGAGAUACUAGUGAGGUCGAUUAGUAGAAGGCGCUGACA | 0.0311 µM | 0.439 µM |  | 
12 | UUAGAAAUGUUAGGAUAUUAAUAUUUUUUUAGUAUGAUCUACAUGAGGAUCACCCAUGUUAAAAUUAAGAAGGAACAUUUUAUU | 0.0697 µM | 0.0569 µM |  | 
13 | GGGUAUAUUACAUGAGGAUCACCCAUGUCAGAAAGGGUAAUCAGAAGGUACUAUUAGAGAAAGAGUAAGGAUAUGAUUAUACCC |  |  | 0.176 µM | 0.0227 µM
14 | UUUGGGUGGCUGGAGGAUAUUCUUGUGGUUACAUGAGGAUCACCCAUGUGUCGCGCGGUGCGCGAGGAGAAGGCUGGCGGCCGUU |  |  | 0.411 µM | 0.128 µM
15 | AUUAUAUAGACAGGAUAUAGAAUAUUAUUUUAACAUGAGGAUCACCCAUGUAACCUUAUGUGUAGCUAGAAGGGUCAUUUAUUA | 0.0899 µM | 0.162 µM |  | 
16 | ACCUCACACGUCAGGAUAUGCCUGCGGAUAUGCGGGUAGAAGGGACAUGAGGAUCACCCAUGUCUUUCGUGAUU | 0.0158 µM | 0.0211 µM |  | 
17 | UGAAAUCAUGUAGGAUAUGCAUGGCGAAGCUACGCAGAAGGACAUGAGGAUCACCCAUGUUCUAGCUACCGAGAACGGUGGCAA | 0.0209 µM | 0.109 µM |  | 
18 | UAUCGUGUUCGAGGAUAUGAAACUAGGCCGGGCACUGUAUACCCGCCUGUCUCAGAAGGCGGACAUGAGGAUCACCCAUGUAAA | 0.202 µM | 0.0174 µM |  | 
19 | CAGCGAUAGCUGAAUGGUACAUGGGAGGAUAUGGGUUGAACAUGAGGAUCACCCAUGUUAUAAUACUAGAAGGCCCAUGUACCU |  |  | 0.0166 µM | 0.00545 µM
20 | AGCUGACGAGGAUAUACAUGAGGAUCACCCAUGUUGGUUCAGCGACUUCGGUCGCAAUGUAGAAGGCGUCAGCU | 0.45 µM | 0.327 µM |  | 
21 | AAGUCUGGACGAGGAUAUCAGCUGUAACUGGCGUCGACAUGAGGAUCACCCAUGUUGCUAUAGGGUGAGAAGGCGUUUGGGCAA |  |  | 0.0477 µM | 0.0288 µM
22 | UUCAUGUGAGGAUAUGUGAUCUGCUUUCUGUUUAGAUGAUCACAGAAGGCACAUGAGGAUCACCCAUGUAGAUC |  | 0.0226 µM |  | 
23 | UAUUUUAACUAAGGAUAUCUAUAAUAAUUUGAAACAUGAGGAUCACCCAUGUUCAUGGGUUUUUAAGAGAAGGUAGAUGAAUAA |  |  | 0.0598 µM | 0.0261 µM
24 | ACUAUACGAGGAUAUGCUGUCAAUACUAAGGAAUUAGUAUGACAUGAGGAUCACCCAUGUAGAAGGCGUAUACU | 0.0278 µM | 0.0147 µM |  | 

Row | Sequence | apparent Kd [1] | apparent Kd [2] | apparent Kd [3] | apparent Kd [4]
25 | AAAUUUAACGAAGGAUAUACUAACAUGAGGAUCACCCAUGUGUGUUUCGUGUUACUGAAAUUCGGGUAGAAGGUCGUAUACAUA | 0.0804 µM | 0.0337 µM |  | 
26 | GUCUGUUACGAGAAGGACAAUUGGAUGCAGGCUGUAGGAUAUCGAGGCAGACAUGAGGAUCACCCAUGUAGGCUUACGAUGGGU | 0.0117 µM | 0.0191 µM |  | 
27 | UUGUUAUAUGUAGGAUAUGCAUAUUAUUAUUAUGCAGAAGGACAUGAGGAUCACCCAUGUGUAUUGUUAUUAUAUAUUAUAUAU | 0.0223 µM | 0.0295 µM |  | 
28 | GAUAGGACAGAGAAGGACGUAGCUAGAGAUACUAGCAUAAGAACCUUUACAUGAGGAUCACCCAUGUAGGAUAUCUGUCCUAUC | 0.00588 µM | 0.00689 µM |  | 
29 | CUUUGGUCAGGAUAUGGUGGGCUGGUCGCGCGGCCGGGUGGCCAGAAGGGACAUGAGGAUCACCCAUGUACGGC | 0.0355 µM | 0.0597 µM |  | 
30 | AUAGGCCUAGGAUAUACAUGAGGAUCACCCAUGUUAAUAUUUCAAUCAUGAUAAACGUGUAGAAGGAGGAAUAA | 0.0259 µM | 0.0286 µM |  | 
31 | GUGGACGUCGUAGGAUAUGUAGGAUAUUCCUACAUGAGGAUCACCCAUGUUGACAUGGAAGAAGGACAGAAGGACGAUGUCCAU |  |  | 0.262 µM | 0.00451 µM
32 | GUCGUACAUGAGGAUCACCCAUGUGAGGAUAUGAGUGACUCAGUGAAAACUGAGUCACUCAGAAGGCGCAUGAU | 0.0845 µM | 0.384 µM |  | 
33 | AACAGUAGAGGAUAUACAUGAGGAUCACCCAUGUGAGAUUUAAGUGGCGUACCACAAAGUAGAAGGCUACUGGA | 0.0362 µM | 0.161 µM |  | 
34 | UGGUACUAGGGAGGAUAUGGGAAGAUACAUGAGGAUCACCCAUGUUUAAGAAUCCCGAGAGGCAACUAGAAGGCCCUAGUACCU |  |  | 0.00808 µM | 0.00696 µM
35 | UUGGGAUGCAAGAAGGGUGACAUGAGGAUCACCCAUGUGUUGUGAAUUCUCGAGAUUUUAUGACCAUAGGAUAUUGCACCGAAC |  |  | 0.0285 µM | 0.0122 µM
36 | GGGUAGAUCGGAGGAUAUCAUGUAAAUACAUGAGGAUCACCCAUGUCGAUGGAGACAUCGGAGAUUGAGAAGGCCGAUGUACCG |  |  | 0.166 µM | 0.0084 µM
37 | GUCAGCUCGUGAGGAUAUACAUGUGCUGGAAACAGCACUAUUAAAUUCACAUGAGGAUCACCCAUGUAGAAGGCACGAGCUGAU | 0.0154 µM | 0.0191 µM |  | 
38 | UCAUUUAUUACAGGAUAUGUUAGUAUUCAGUUGUUUGGUUAUUACUUAUUUACAGAAGGGUAGAACAUGAGGAUCACCCAUGUA |  |  | 0.407 µM | 0.329 µM
39 | CCAUGCGGAUGAGGAUAUUCAUUUAUGAGGAUAGAAGAAGGCAUACAUGAGGAUCACCCAUGUAUACGCAUGAGGAUCCCUUAC | 0.0342 µM | 0.0272 µM |  | 
40 | AAAAAGGCAGGAUAUACAUGAGGAUCACCCAUGUAAAGAAAGAAAGAGGUGAAAGAAAGUAGAAGGGCCAAAAA | 0.16 µM | 0.179 µM |  | 
41 | GAAUAGCGAGGAUAUGCAAUGAAGAUAGUACGAUAUGGCUGACAUGAGGAUCACCCAUGUAGAAGGCGCUGAUC | 0.0448 µM | 0.04 µM |  | 
42 | UUGGACAGCUAGAGCUGCUAAGUACAUGAGGAUCACCCAUGUCAGGAUAUCCUUCCGCAAUGCGAGGAGAAGGGACAGGGUCCC | 0.0754 µM | 0.179 µM |  | 
43 | UCAUUUCAGUAAGGAUAUUAAUUCAUGACGAUACAUGAGGAUCACCCAUGUUAAGAAGGUACUAAUACAAAUAAUGCAUUGUUC | 0.0124 µM | 0.0112 µM |  | 
44 | UUGGACGUCGUAGGAUAUGUAGGAUAUUCCUACAUGAGGAUCACCCAUGUUGACAUCGAAGAAGGACAGAAGGACGAUGUCCAU |  |  | 0.088 µM | 0.00529 µM
45 | GGGUACAUCGGAGGAUAUCAUGUAAAUACAUGAGGAUCACCCAUGUCGAUGGAGACAUCGGCGAUUGAGAAGGCCGAUGUACCG |  |  | 0.752 µM | 0.0176 µM
46 | UUGGACGUCGUAGGAUAUGUAGGAUAUUCCUACAUGAGGAUCACCCAUGUUGACAUGGAACAAGGACAGAAGGACGAUGUCCAU |  |  | 0.493 µM | 0.0174 µM
47 | UGGUACUUCGGAGGAUAUCAUGUAGAUACAUGAGGAUCACCCAUGUCGUACGAGAGUACGGAGAUUGAGAAGGCCGAAGUACCU |  |  | 0.0312 µM | 0.016 µM
48 | UGUCGGAGCAUAGGAUAUUACAUGAGGAUCACCCAUGUAUGAACCAAUAGCUGGAAACAGCAAUGUAAGAAGGCUGCUCCGACA | 0.00516 µM | 0.00898 µM |  | 
